# According to ChEMBL document CHEMBL2203218, “Evaluation of [(11)C]N-Methyl Lansoprazole as a Radiopharmaceutical for PET Imaging of Tau Neurofibrillary Tangles” (ACS Med Chem Lett, 2012):
# pKd, pKi: −log10 of the molar value.
# Columns and labels:
# Kidney = test: Biodistribution in iv dosed Sprague-Dawley rat kidney after 5 to 60 mins by gamma counting; type: ADME, organism-based; conditions: in vivo
# Procedure, shortened: (§1)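 Tracer reconstituted in ethanolic saline and injected via tail vein into anesthetized Sprague-Dawley rats (three per time point). Rats were allowed to wake, then reanesthetized and sacrificed at 5, 30 and 60 min postinjection for tissue distribution.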
# Brain [1] = test: Drug uptake in Sprague-Dawley rat brain at 0.95 mCi, iv after 60 mins by MicroPET analysis; type: ADME, organism-based; conditions: in vivo, 1 h
# Brain [2] = test: Drug uptake in rhesus monkey brain at 5.4 mCi, iv at 3 mins by MicroPET analysis; type: ADME, organism-based, Macaca mulatta; conditions: in vivo, 0.05 h
# Brain [3] = test: Drug uptake in wild type Sprague-Dawley rat brain at 1 to 10 mCi by autoradiography analysis; type: ADME, tissue-based; conditions: in vivo
# Rattus norvegicus = test: Metabolic stability in anesthetized iv dosed Sprague-Dawley rat […] and HPLC analysis; type: ADME, organism-based; conditions: in vivo, in the assay text read “5 to 30 mins” for “5 to 60 mins”
# Procedure, shortened: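 Sprague-Dawley rats, anesthetized, received tracer via tail vein (three per time point). They were allowed to wake, then reanesthetized and sacrificed at 5, 15 and 30 min. Blood collected at each time was centrifuged, and the plasma was analyzed by HPLC and radio-TLC for parent and radioactive metabolites.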
# Brain [4] = test: Drug uptake in human Tau expressing Sprague-Dawley rat brain at 1 to 10 mCi by autoradiography analysis; type: ADME, tissue-based; conditions: in vivo
# Liver = test: Biodistribution in iv dosed Sprague-Dawley rat liver after 5 to 60 mins by gamma counting; type: ADME, organism-based; conditions: in vivo; procedure, shortened: as §1
# Hippocampus = test: Drug uptake in human Tau expressing Sprague-Dawley rat hippocampus at 1 to 10 mCi by autoradiography analysis relative to wild type Sprague-Dawley rat brain; type: ADME, tissue-based; conditions: in vivo
# Brain [5] = test: Biodistribution in iv dosed Sprague-Dawley rat brain after 5 to 60 mins by gamma counting; type: ADME, organism-based; conditions: in vivo; procedure, shortened: as §1
# [6] = Octanol-water partition coefficient, log P of the compound; type: physicochemical
# [7] = molecular target: Microtubule-associated protein tau (Homo sapiens, UniProt P10636); test: Binding affinity to heparin induced human Tau 441 at 50 pM to 500 nM after 30 mins
# Microtubule-associated protein tau, sequence (P10636 whole entry): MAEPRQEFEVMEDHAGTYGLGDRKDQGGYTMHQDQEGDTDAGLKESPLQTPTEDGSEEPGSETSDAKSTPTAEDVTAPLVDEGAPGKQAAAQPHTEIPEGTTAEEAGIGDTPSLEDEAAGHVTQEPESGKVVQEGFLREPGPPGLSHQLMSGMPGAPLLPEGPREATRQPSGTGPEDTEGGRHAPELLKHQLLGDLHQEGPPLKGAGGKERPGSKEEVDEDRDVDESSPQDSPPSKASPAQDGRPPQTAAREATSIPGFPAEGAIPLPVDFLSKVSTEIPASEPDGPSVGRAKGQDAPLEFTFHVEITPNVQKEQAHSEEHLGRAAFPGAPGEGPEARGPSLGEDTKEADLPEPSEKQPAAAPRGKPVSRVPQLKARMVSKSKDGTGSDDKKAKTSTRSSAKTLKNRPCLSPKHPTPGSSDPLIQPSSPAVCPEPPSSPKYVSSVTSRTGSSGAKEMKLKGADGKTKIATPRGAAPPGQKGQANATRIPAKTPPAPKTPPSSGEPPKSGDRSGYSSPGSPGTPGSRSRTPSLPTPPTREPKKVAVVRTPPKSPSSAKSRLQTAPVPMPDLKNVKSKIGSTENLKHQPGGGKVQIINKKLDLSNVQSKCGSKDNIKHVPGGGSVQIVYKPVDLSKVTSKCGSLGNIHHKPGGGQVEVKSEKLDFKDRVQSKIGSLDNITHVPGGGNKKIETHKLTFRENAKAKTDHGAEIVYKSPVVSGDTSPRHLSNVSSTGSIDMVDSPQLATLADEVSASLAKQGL
# Cortex = test: Drug uptake in human Tau expressing Sprague-Dawley rat cortex at 1 to 10 mCi by autoradiography analysis relative to wild type Sprague-Dawley rat brain; type: ADME, tissue-based; conditions: in vivo
# Brain [8] = test: Drug uptake in rhesus monkey brain at 5.4 mCi, iv after 3 mins by MicroPET analysis; type: ADME, organism-based, Macaca mulatta; conditions: in vivo, 0.05 h
# [9] = Drug uptake in human globus pallidus using bielschowsky staining by autoradiography analysis; type: ADME, tissue-based
# Procedure, shortened: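 PSP patient brain blocks were cut into 20 μm cryostat sections on slides and incubated with tracer for 10 min. Slides were washed, dried and exposed to film for 5 min. The same slides were then stained by modified Bielschowsky staining to locate tau NFTs for colocalization.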
compound,measurement,setting,value
Cc1c(OCC(F)(F)F)ccnc1C[S+]([O-])c1nc2ccccc2n1[11CH3] (stereo unspecified),Drug uptake,Kidney,Active
same,Drug uptake,Brain [1],Not Active
same,Drug uptake,Brain [2],1600 nCi/cc
same,Drug uptake,Brain [3],Active
same,Stability,Rattus norvegicus,Unstable
same,Drug uptake,Brain [4],Active
same,Drug uptake,Liver,Active
same,Drug uptake,Hippocampus,4%
same,Drug uptake,Brain [5],Not Active
same,logP,[6],2.18
same,pKd,[7],9.15
same,Drug uptake,Cortex,12%
same,Drug uptake,Brain [8],500 nCi/cc
same,Drug uptake,[9],Active
Cc1c(OCC(F)(F)F)ccnc1C[S+]([O-])c1nc2ccccc2n1C (stereo unspecified),Bmax,[7]; tested as the 11C-labelled form,0.214 fmol/µg
Cc1c(OCC(F)(F)F)ccnc1C[S+]([O-])c1nc2ccccc2[nH]1 (stereo unspecified) [LANSOPRAZOLE],pKi,[7],8.60
